In ChEMBL document CHEMBL1151957, “Design and synthesis of novel C14-hydroxyl substituted triptolide derivatives as potential selective antitumor agents” (J Med Chem, 2009) one finds IC50 and Activity data, which are given here for five compounds.

Activity calls are given as the source filed them. The rule behind the calls is not given here.

The subject of assay [1] is PC-3. In words: Cytotoxicity against human PC3 cells by SRB assay. Format: functional, cell-based. The gist of the method: (§1)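 Cells grown in RPMI 1640 with 10% heat-inactivated FBS, 2 mmol/L glutamine, 10 mmol/L HEPES pH 7.4, 5% CO2, 37 °C; MCF-7/ADR also given 1 mmol/L pyruvate and 0.01 mg/mL insulin. Treated in triplicate with graded concentrations for 72 h at 37 °C, read by SRB. IC50 (50% growth inhibition vs control) by logit method; three independent experiments.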
(In SRB staining, fixed cells bind dye roughly in proportion to their protein.)

Another assay concerns MDA-MB-468. In words: Cytotoxicity against human MDA-MB-468 cells by SRB assay. It is filed as functional, cell-based. The gist of the method:
as §1

The test system of assay [2] is SK-OV-3. In words: Cytotoxicity against human SKOV3 cells by SRB assay. It is filed as functional, cell-based. An outline of the steps:
as §1

In another assay the test system is MDR. In words: Cytotoxicity against multidrug-resistant human KB/VCR cells by SRB assay in presence of MDR reversing agent verapamil. Format: functional, cell-based. An outline of the steps: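 KB/VCR cells exposed to test agents together with the MDR reversal agent verapamil. Growth inhibition was read by SRB assay after 72 h treatment; each point is the mean of three independent experiments.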

For a further assay, the system named is K562. In words: Cytotoxicity against human K562 cells after 72 hrs by MTT assay. It is filed as functional, cell-based. The following applies: K562, 72 h. An outline of the steps: (§2)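 Cells grown at 37 °C in 5% CO2 in RPMI 1640 with 10% heat-inactivated FBS, glutamine, antibiotics and HEPES; MCF-7 medium also had sodium pyruvate and insulin. Cells in 96-well plates were treated in triplicate with graded concentrations for 72 h at 37 °C. Read-out was MTT for leukemia lines and SRB for solid-tumor lines. IC50 was set relative to control by the logit method, as mean ± SD of three independent experiments.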
A general note: Formazan colour is commonly taken as a measure of viable cells.

For another assay, the system named is MOLT-4. In words: Cytotoxicity against human MOLT4 cells after 72 hrs by MTT assay. It is filed as functional, cell-based. The following applies: MOLT-4, 72 h. An outline of the steps:
as §2

The subject of another assay is MKN-28. In words: Cytotoxicity against human MKN28 cells after 72 hrs […]. The following applies: MKN-28, 72 h. Format: functional, cell-based. An outline of the steps: as §2
The subject of a further assay is HCT-116. In words: Cytotoxicity against human HCT116 cells after 72 hrs […]. Format: functional, cell-based. To be noted: HCT-116, 72 h. An outline of the steps: as §2
A short description of assay [3]: Cytotoxicity against human SW1116 cells after 72 hrs by […]. Format: functional, cell-based. The following applies: SW 1116, 72 h. The gist of the method:
as §2

A further assay deals with HCT-15. In words: Cytotoxicity against human HCT15 cells after 72 hrs […]. The following applies: HCT-15, 72 h. It is filed as functional, cell-based. An outline of the steps:
as §2

A further assay relates to SMMC-7721. In words: Cytotoxicity against human SMMC7721 cells after 72 hrs […]. It is filed as functional, cell-based. To be noted: SMMC-7721, 72 h. An outline of the steps:
as §2

Another assay concerns Bel-7402. In words: Cytotoxicity against human Bel7402 cells after 72 hrs by […]. It is filed as functional, cell-based. The following applies: Bel-7402, 72 h. The gist of the method: as §2
Assay [4] in a line: Cytotoxicity against human 786-O cells after 72 hrs […]. It is filed as functional, cell-based. To be noted: 786-0, 72 h. The gist of the method:
as §2

The next assay has as its system MDA-MB-231. In words: Cytotoxicity against human MDA-MB-231 cells after 72 hrs […]. It is filed as functional, cell-based. The following applies: MDA-MB-231, 72 h. An outline of the steps:
as §2

A further assay concerns MCF7. In words: Cytotoxicity against human MCF7 cells after 72 hrs […]. It is filed as functional, cell-based. The following applies: MCF7, 72 h. An outline of the steps:
as §2

Assay [5] concerns SK-OV-3. In words: Cytotoxicity against human SKOV3 cells after 72 hrs by […]. Format: functional, cell-based. To be noted: SK-OV-3, 72 h. An outline of the steps:
as §2

Assay [6] can be described thus: Cytotoxicity against human HO8910 cells after 72 hrs by […]. It is filed as functional, cell-based. To be noted: HO-8910, 72 h. An outline of the steps: as §2
Assay [7] relates to PC-3. In words: Cytotoxicity against human PC3 cells after 72 hrs by […]. The following applies: PC-3, 72 h. Format: functional, cell-based. The gist of the method:
as §2

A further assay concerns DU-145. In words: Cytotoxicity against human DU145 cells after 72 hrs by […]. It is filed as functional, cell-based. To be noted: DU-145, 72 h. An outline of the steps: as §2
In a further assay the test system is KB. In words: Cytotoxicity against human KB cells after 72 hrs […]. It is filed as functional, cell-based. The gist of the method: as §2
Assay [8] in a line: Cytotoxicity against human Rh30 cells after 72 hrs by […]. Format: functional, cell-based. The following applies: SJRH30, 72 h. An outline of the steps: as §2
The subject of a further assay is HeLa. In words: Cytotoxicity against human HeLa cells after 72 hrs […]. It is filed as functional, cell-based. The gist of the method:
as §2

The next assay relates to U-251. In words: Cytotoxicity against human U251 cells after 72 hrs […]. Format: functional, cell-based. The following applies: U-251, 72 h. An outline of the steps:
as §2

A further assay has as its system A549. In words: Cytotoxicity against human A549 cells after 72 hrs by SRB assay. The following applies: A549, 72 h.
Another assay relates to SGC-7901. In words: Cytotoxicity against human SGC7901 cells after 72 hrs by SRB assay. The following applies: SGC-7901, 72 h.

Turning to `CC(C)[C@]12O[C@H]1[C@@H]1O[C@]13[C@]1(O[C@H]1C[C@H]1C4=C(CC[C@@]13C)C(=O)OC4)[C@@]21CO1`, the IC50 (commonly the concentration at which inhibition is half-maximal) was found to be 2.7 µM with PC-3 [1], 1.92 µM in the assay with MDA-MB-468 and 1.56 µM in the assay on SK-OV-3 [2].
Take `CC[C@]1(O)C[C@H]2CN(CCc3c([nH]c4ccccc34)[C@@](C(=O)OC)(c3cc4c(cc3OC)N(C=O)[C@H]3[C@@](O)(C(=O)OC)[C@H](OC(C)=O)[C@]5(CC)C=CCN6CC[C@]43[C@@H]65)C2)C1`: in the assay with MDR, the outcome was Active.
Turning to `CC(C)[C@]12O[C@H]1[C@@H]1O[C@]13[C@]1(O[C@H]1C[C@H]1C4=C(CC[C@@]13C)C(=O)OC4)[C@]21COS(=O)(=O)O1`, the IC50 in the assay with PC-3 [1] was 13.9 µM; in the assay with MDA-MB-468, above 100 µM; in the assay with SK-OV-3 [2] it was above 100 µM.
Regarding `CC(C)[C@]12O[C@H]1[C@@H]1O[C@]13[C@]1(O[C@H]1C[C@H]1C4=C(CC[C@@]13C)C(=O)OC4)[C@@H]2O` [TRIPTOLIDE], the IC50 in the assay with K562 is 0.05 µM; in the assay on MOLT-4 it was 0.017 µM; in the assay on PC-3 [1], 0.02 µM; in the assay on MDA-MB-468, 0.01 µM; with SK-OV-3 [2], 0.009 µM; in the assay on MKN-28, 0.2 µM. For the same compound, the IC50 with HCT-116 was found to be 0.01 µM; in [3], 0.052 µM; with HCT-15, 0.029 µM; with SMMC-7721, 0.018 µM; with Bel-7402, 0.02 µM; in [4], 0.022 µM. Besides, the IC50 worked out at 0.024 µM with MDA-MB-231; 0.019 µM with MCF7; 0.01 µM in the assay with SK-OV-3 [5]; 0.028 µM in assay [6]; 0.043 µM with PC-3 [7]; 0.024 µM in the assay with DU-145. Moreover, the IC50 with KB came to 0.043 µM; in assay [8] it was 0.014 µM; in the assay with HeLa, 0.047 µM; with U-251 it was 0.049 µM; with A549 it was 0.059 µM; in the assay on SGC-7901 it was 0.015 µM.
`CC(C)[C@]1(O)[C@H](Cl)[C@@H]2O[C@]23[C@]2(O[C@H]2C[C@H]2C4=C(CC[C@@]23C)C(=O)OC4)[C@]12CO2`: the IC50 in the assay on PC-3 [1] was 0.47 µM; with MDA-MB-468, 0.21 µM; in the assay on SK-OV-3 [2], 0.14 µM.
